According to ChEMBL document CHEMBL2157986, “The multiobjective based design, synthesis and evaluation of the arylsulfonamide/amide derivatives of aryloxyethyl- and arylthioethyl- piperidines and pyrrolidines as a novel class of potent 5-HT₇ receptor antagonists” (Eur J Med Chem, 2012):

Legend:
[1] = target: 5-hydroxytryptamine receptor 6 (Homo sapiens, UniProt P50406); test: Displacement of [3H]-LSD from human 5-HT6 receptor expressed in HEK293 cells after 1 hr; type: cell-based
[2] = target: 5-hydroxytryptamine receptor 7 (Homo sapiens, UniProt P34969); test: Displacement of [3H]-5-CT from human 5-HT7b receptor expressed in HEK293 cells after 1 hr; type: cell-based
Sequence of 5-hydroxytryptamine receptor 7 (P34969 whole entry): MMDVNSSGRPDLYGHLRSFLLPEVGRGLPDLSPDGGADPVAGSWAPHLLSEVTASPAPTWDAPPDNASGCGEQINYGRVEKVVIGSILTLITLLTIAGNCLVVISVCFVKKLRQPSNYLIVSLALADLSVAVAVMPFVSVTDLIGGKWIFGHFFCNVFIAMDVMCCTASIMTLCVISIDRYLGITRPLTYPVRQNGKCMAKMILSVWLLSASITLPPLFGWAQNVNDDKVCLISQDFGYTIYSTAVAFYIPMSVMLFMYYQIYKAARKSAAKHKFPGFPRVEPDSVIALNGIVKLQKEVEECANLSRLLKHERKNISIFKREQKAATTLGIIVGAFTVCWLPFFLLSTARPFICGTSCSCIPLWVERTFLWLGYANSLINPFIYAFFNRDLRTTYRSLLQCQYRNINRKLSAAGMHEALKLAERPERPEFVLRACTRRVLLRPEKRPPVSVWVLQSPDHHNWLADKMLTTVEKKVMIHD

[3] = target: T1, 5-hydroxytryptamine receptor 1A (Homo sapiens, UniProt P08908); test: Displacement of [3H]-8-OH-DPAT from human 5-HT1A receptor expressed in HEK293 cells after 1 hr; type: cell-based
T1 sequence (P08908 whole entry): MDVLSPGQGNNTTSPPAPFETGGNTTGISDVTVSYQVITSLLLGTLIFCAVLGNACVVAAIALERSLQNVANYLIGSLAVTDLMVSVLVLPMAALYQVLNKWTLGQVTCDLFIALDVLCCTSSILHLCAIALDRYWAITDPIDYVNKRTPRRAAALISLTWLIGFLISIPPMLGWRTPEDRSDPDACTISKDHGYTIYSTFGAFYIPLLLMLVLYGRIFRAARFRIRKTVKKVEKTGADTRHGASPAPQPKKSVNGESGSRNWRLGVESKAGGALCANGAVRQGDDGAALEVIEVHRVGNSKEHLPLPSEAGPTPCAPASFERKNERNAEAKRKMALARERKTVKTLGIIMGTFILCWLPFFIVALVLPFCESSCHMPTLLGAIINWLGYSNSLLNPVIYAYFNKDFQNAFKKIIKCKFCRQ
Summary of the method: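 Membranes from stably transfected HEK293 cells (human 5-HT1A), homogenized in 50 mM Tris–HCl, 0.1 mM EDTA, 4 mM MgCl2, 10 µM pargyline, 0.1% ascorbate; incubated 1 h at room temperature, then rapid filtration and radioactivity counting. Nonspecific binding with 10 µM 5-HT.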

D(2) dopamine receptor = D(2) dopamine receptor (Homo sapiens, UniProt P14416); test: Binding affinity to human dopamine D2L receptor expressed in HEK293 cells after 1 hr; type: cell-based
Sequence of D(2) dopamine receptor (P14416 whole entry): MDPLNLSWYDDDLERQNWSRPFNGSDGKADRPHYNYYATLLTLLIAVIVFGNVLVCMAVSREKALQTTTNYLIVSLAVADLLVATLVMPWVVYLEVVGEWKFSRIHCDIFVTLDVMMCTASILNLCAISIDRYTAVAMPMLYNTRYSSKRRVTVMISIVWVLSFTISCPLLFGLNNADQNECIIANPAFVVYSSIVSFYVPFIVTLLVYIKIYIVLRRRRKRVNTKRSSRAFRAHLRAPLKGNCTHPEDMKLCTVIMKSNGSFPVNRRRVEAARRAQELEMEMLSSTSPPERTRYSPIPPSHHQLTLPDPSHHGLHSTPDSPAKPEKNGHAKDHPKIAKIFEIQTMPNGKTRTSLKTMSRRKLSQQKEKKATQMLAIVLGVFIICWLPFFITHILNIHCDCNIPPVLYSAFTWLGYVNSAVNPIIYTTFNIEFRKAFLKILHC

Homo sapiens = organism: Homo sapiens; test: Selectivity ratio of Ki for human 5-HT1A receptor to Ki for human 5-HT7b receptor

Sequence of 5-hydroxytryptamine receptor 6 (P50406 whole entry): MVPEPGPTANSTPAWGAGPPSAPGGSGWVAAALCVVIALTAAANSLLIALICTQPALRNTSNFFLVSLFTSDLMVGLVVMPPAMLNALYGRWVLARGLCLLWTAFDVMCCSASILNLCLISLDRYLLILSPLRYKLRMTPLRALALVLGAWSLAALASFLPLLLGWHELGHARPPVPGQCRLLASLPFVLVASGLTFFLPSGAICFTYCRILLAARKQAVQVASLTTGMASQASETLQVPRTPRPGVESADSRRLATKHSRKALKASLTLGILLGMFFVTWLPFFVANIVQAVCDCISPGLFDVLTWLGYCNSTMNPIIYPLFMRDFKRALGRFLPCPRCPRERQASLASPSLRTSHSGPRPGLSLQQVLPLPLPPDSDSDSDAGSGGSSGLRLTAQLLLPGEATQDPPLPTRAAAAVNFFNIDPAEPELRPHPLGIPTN

SMILES | Ki [1] [nM] | Ki [2] [nM] | Ki [3] [nM] | Ki (D(2) dopamine receptor) [nM] | Ratio Ki (Homo sapiens)
CC(C)c1ccccc1OCCN1CCC(NS(=O)(=O)c2ccc(F)cc2)CC1 | 240 | 0.3 | 436 | 51 | 1450
CCOc1ccccc1C(=O)NCC1CCN(CCOc2ccccc2SC)CC1 |  | 1190 |  |  | 
CCOc1ccccc1C(=O)NC1CCN(CCOc2ccccc2C(C)C)CC1 |  | 311 |  |  | 
O=S(=O)(NC1CCN(CCOc2ccccc2-c2ccccc2)C1)c1ccc(F)c(F)c1 (stereo not given) | 327 | 7 | 92 | 24 | 13
O=C(NC1CCN(CCSc2cccc(Cl)c2Cl)C1)c1ccc2ccccc2n1 (stereo not given) |  | 1110 |  |  | 
Cc1ccccc1C(=O)NC1CCN(CCOc2ccccc2-c2ccccc2)C1 (stereo not given) |  | 59 |  |  | 
O=C(NC1CCN(CCOc2cc(Cl)ccc2Cl)CC1)c1ccc2ccccc2n1 |  | 873 |  |  | 
O=C(NCC1CCN(CCOc2ccccc2-c2ccccc2)CC1)c1ccc2ccccc2n1 |  | 334 |  |  | 
O=C(NC1CCN(CCOc2cccc(Cl)c2Cl)C1)c1ccc2c(c1)OCCO2 (stereo not given) |  | 161 |  |  | 
CSc1ccccc1OCCN1CCC(CNS(=O)(=O)c2cccc(Cl)c2)CC1 | 147 | 78 | 18 | 50 | < 1
Cc1ccccc1C(=O)NCC1CCN(CCOc2cccc(-c3ccccc3)c2)CC1 |  | 2670 |  |  | 
CC(C)c1ccccc1OCCN1CCC(CNS(=O)(=O)c2ccc(F)cc2)CC1 | 313 | 60 | 141 | 50 | 2
CSc1ccccc1OCCN1CCC(NS(=O)(=O)c2ccc(Cl)s2)CC1 |  | 17 |  |  | 
O=S(=O)(NC1CCN(CCOc2ccccc2-c2ccccc2)C1)c1ccc(F)cc1 (stereo not given) |  | 5 |  |  | 
O=S(=O)(NC1CCN(CCOc2ccccc2)C1)c1ccc(Cl)s1 (stereo not given) | 957 |  | 65 | 318 | 
O=C(NC1CCN(CCOc2ccccc2-c2ccccc2)C1)c1ccc2ccccc2n1 (stereo not given) | 1340 | 41 | 45 | 24 | 1
Cc1ccccc1C(=O)NCC1CCN(CCOc2ccccc2C(C)(C)C)CC1 |  | 1500 |  |  | 
CCOc1ccccc1C(=O)NC1CCN(CCOc2cccc(-c3ccccc3)c2)C1 (stereo not given) |  | 1100 |  |  | 
Cc1ccccc1C(=O)NC1CCN(CCSc2cccc(Cl)c2Cl)C1 (stereo not given) |  | 427 |  |  | 
CC(C)c1ccccc1OCCN1CC[C@H](NS(=O)(=O)c2ccc(Cl)s2)C1 | 537 |  | 89 | 25 | 
COc1ccc(OC)c(S(=O)(=O)NCC2CCN(CCOc3ccccc3C(C)C)CC2)c1 |  | 27 |  |  | 
CC(C)c1ccccc1OCCN1CCC(NS(=O)(=O)c2cccs2)C1 (stereo not given) | 258 | 29 | 21 | 16 | < 1

SMILES | Ki [1] [nM] | Ki [2] [nM] | Ki [3] [nM] | Ki (D(2) dopamine receptor) [nM] | Ratio Ki (Homo sapiens)
CC(C)c1ccccc1OCCN1CC[C@@H](NS(=O)(=O)c2ccc(Cl)s2)C1 | 200 |  | 49 | 20 | 
O=S(=O)(NCC1CCN(CCOc2ccccc2-c2ccccc2)CC1)c1ccc(Cl)s1 | 410 | 20 | 101 | 32 | 5
O=S(=O)(NCC1CCN(CCOc2cccc(F)c2)CC1)c1cccs1 | 2760 | 2220 | 841 | 1060 | < 1
O=C(NC1CCN(CCOc2ccccc2-c2ccccc2)C1)c1cccc(F)c1F (stereo not given) | 1800 | 21 | 48 | 15 | 2
O=S(=O)(N[C@@H]1CCN(CCOc2ccccc2-c2ccccc2)C1)c1ccc(F)cc1 | 102 | 2 | 22 | 16 | 11
CC(C)(C)c1ccccc1OCCN1CCC(NC(=O)c2cccc(F)c2)CC1 |  | 1670 |  |  | 
CCOc1ccccc1C(=O)NC1CCN(CCOc2ccccc2-c2ccccc2)C1 (stereo not given) |  | 85 |  |  | 
O=S(=O)(NC1CCN(CCOc2ccccc2-c2ccccc2)C1)c1cc(F)ccc1F (stereo not given) | 515 | 9 | 81 | 18 | 9
CC(C)c1ccccc1OCCN1CCC(CNS(=O)(=O)c2cccc(Cl)c2)CC1 | 177 | 46 | 104 | 66 | 2
O=S(=O)(NC1CCN(CCOc2cc(Cl)ccc2Cl)C1)c1ccc(F)c(F)c1 (stereo not given) |  | 97 |  |  | 
O=C(NC1CCN(CCOc2ccccc2-c2ccccc2)CC1)c1cccc(F)c1 |  | 391 |  |  | 
O=S(=O)(c1ccc2cc[nH]c2c1)N1CCC[C@@H]1CCN1CCC(Oc2ccc(Cl)cc2)CC1 |  | 3.2 | 250 |  | 
O=S(=O)(N[C@@H]1CCN(CCOc2ccccc2-c2ccccc2)C1)c1ccc(Cl)s1 | 202 |  | 75 | 39 | 
O=C(NCC1CCN(CCOc2cc(Cl)ccc2Cl)CC1)c1cccc(F)c1 |  | 415 |  |  | 
O=S(=O)(NC1CCN(CCOc2ccccc2-c2ccccc2)CC1)c1ccc(Cl)s1 |  | 12 |  |  | 
O=S(=O)(NC1CCN(CCOc2cccc3c2CCCC3)C1)c1cc(F)ccc1F (stereo not given) | 156 | 16 | 10 | 60 | < 1
O=S(=O)(NC1CCN(CCOc2ccccc2)C1)c1ccc(F)cc1 (stereo not given) | 248 | 9 | 9 | 11 | 1
O=S(=O)(NC1CCN(CCOc2cccc(Cl)c2Cl)C1)c1ccc(Cl)s1 (stereo not given) | 91 |  | 28 | 67 | 
O=S(=O)(NC1CCN(CCOc2ccccc2-c2ccccc2)C1)c1cccs1 (stereo not given) | 267 | 10 | 45 | 16 | 5
O=S(=O)(NC1CCN(CCOc2ccccc2)CC1)c1cccs1 | 862 | 155 | 237 | 84 | 2
CC(C)c1ccccc1OCCN1CCC(CNC(=O)c2cccs2)CC1 |  | 407 |  |  | 
O=S(=O)(N[C@H]1CCN(CCOc2ccccc2-c2ccccc2)C1)c1ccc(F)cc1 | 271 | 10 | 32 | 10 | 3

SMILES | Ki [1] [nM] | Ki [2] [nM] | Ki [3] [nM] | Ki (D(2) dopamine receptor) [nM] | Ratio Ki (Homo sapiens)
O=C(NC1CCN(CCOc2ccccc2-c2ccccc2)CC1)c1cccs1 |  | 276 |  |  | 
O=C(NC1CCN(CCSc2ccccc2-c2ccccc2)CC1)c1ccc2ccccc2n1 |  | 865 |  |  | 
O=C(NC1CCN(CCOc2cccc3c2CCCC3)C1)c1cccc(F)c1 (stereo not given) |  | 2220 |  |  | 
CCOc1ccccc1C(=O)NC1CCN(CCOc2cccc(NC(C)=O)c2)C1 (stereo not given) |  | 3370 |  |  | 
CCOc1ccccc1C(=O)NC1CCN(CCOc2ccccc2C(C)C)C1 (stereo not given) |  | 204 |  |  | 
O=S(=O)(N[C@H]1CCN(CCOc2ccccc2-c2ccccc2)C1)c1ccc(Cl)s1 | 551 |  | 147 | 8 | 
O=S(=O)(NCC1CCN(CCOc2cccc(F)c2)CC1)c1ccc(F)cc1 | 2120 | 1360 | 903 | 839 | < 1
Cc1ccccc1C(=O)NCC1CCN(CCOc2cccc3c2CCCC3)CC1 |  | 409 |  |  | 
O=S(=O)(NCC1CCN(CCOc2cccc(F)c2)CC1)c1cccc(Cl)c1 | 831 | 2190 | 283 | 560 | < 1
O=S(=O)(NC1CCN(CCOc2cccc(F)c2)C1)c1cccs1 (stereo not given) | 1780 | 1440 | 270 | 729 | < 1
CCOc1ccccc1C(=O)NC1CCN(CCOc2cccc(F)c2)CC1 | 3780 | 2380 | 456 | 76 | < 1
O=S(=O)(NCC1CCN(CCOc2ccccc2-c2ccccc2)CC1)c1ccc(F)cc1 | 315 | 13 | 290 | 46 | 22
CSc1ccccc1OCCN1CCC(NC(=O)c2cccs2)CC1 |  | 1140 |  |  | 
Cc1ccccc1C(=O)NC1CCN(CCSc2cccc(Cl)c2Cl)CC1 |  | 815 |  |  | 
O=S(=O)(NC1CCN(CCSc2ccccc2-c2ccccc2)CC1)c1ccc(F)c(F)c1 |  | 93 |  |  | 
CCOc1ccccc1C(=O)NC1CCN(CCSc2ccccc2-c2ccccc2)CC1 |  | 329 |  |  | 
O=S(=O)(NC1CCN(CCOc2ccccc2-c2ccccc2)CC1)c1ccc(F)c(F)c1 | 199 | 7 | 313 | 63 | 45
CC(C)c1ccccc1OCCN1CCC(NS(=O)(=O)c2cccc(Cl)c2)C1 (stereo not given) | 245 | 4 | 31 | 25 | 8
O=S(=O)(NC1CCN(CCOc2cccc3c2CCCC3)C1)c1cccs1 (stereo not given) | 102 | 27 | 13 | 72 | < 1
O=S(=O)(NC1CCN(CCOc2cc(Cl)ccc2Cl)C1)c1ccc(Cl)s1 (stereo not given) | 225 |  | 717 | 78 | 
O=C(NC1CCN(CCOc2cccc(-c3ccccc3)c2)C1)c1cccc(F)c1 (stereo not given) |  | 709 |  |  | 
